These results are taken from ChEMBL document CHEMBL1156778, “Synthesis and structure-activity studies of biphenyl analogues of the tuberculosis drug (6S)-2-nitro-6-{[4-(trifluoromethoxy)benzyl]oxy}-6,7-dihydro-5H-imidazo[2,1-b][1,3]oxazine (PA-824)” (J Med Chem, 2010).

Values after ≈ are worked out from the molar mass of the structure shown.

The subject of data set [1] is Mycobacterium tuberculosis. The experiment in a line: Antitubercular activity against Mycobacterium tuberculosis H37Rv in aerobic condition after 7 days by microplate alamar blue assay. Type of data set: functional. The settings on record: 168 h. In short, it runs like this: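 M. tuberculosis H37Rv, replicating culture; 8-day microplate assay with Alamar blue added on day 7 to read growth. […] Mean of at least two independent determinations ± SD.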
(The colour change of resazurin is a common sign of viable cells or microbes.)

The subject of data set [2] is Mycobacterium tuberculosis. The experiment in a line: Antitubercular activity against Mycobacterium tuberculosis H37Rv infected in BALB/c mouse measured per mouse at 100 mg/kg, po daily for 5 days a week for 3 weeks. Format: functional.
A short description of data set [3]: Metabolic stability in pooled CD1 mouse liver microsomes assessed as compound remaining after 1 hr by LC-MS-MS. The settings on record: read-out: Stability. Format: ADME, Microsome. In short, it runs like this: (§1)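 Test compound at 1 μM with pooled CD-1 mouse or human liver microsomes (0.5 mg/mL protein) and NADPH-regenerating system (3.3 mM MgCl2, 3.3 mM G6P, 0.4 U/mL G6PD, 1.3 mM NADP+) in 75 mM phosphate, pH 7.4, 0.5% DMSO, 37 °C. Stopped at 0 and 60 min with MeCN containing metoprolol internal standard. LC-MS/MS (ESI, SRM), duplicates. % remaining = 100 × mean peak-area ratio at 60 min / at 0 min.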

Data set [4] relates to Mycobacterium tuberculosis. The experiment in a line: Antitubercular activity against Mycobacterium tuberculosis H37Rv infected in BALB/c mouse assessed as ratio of lung CFU for compound to lung CFU for PA-824 at 100 mg/kg, po daily for 5 days a week for 3 weeks. Format: functional.
For the next data set, the system named is Vero. The experiment in a line: Cytotoxicity against african green monkey Vero cells after 72 hrs by MTS assay. Format: cell-based. Particulars: Chlorocebus sabaeus. The gist of the method: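 VERO cells (CCL-81), 72 h exposure, tetrazolium dye read-out.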
For orientation: Tetrazolium dyes change colour on reduction, which living cells bring about.

Data set [5] is described as follows: Metabolic stability in pooled human liver microsomes assessed as compound remaining after 1 hr by LC-MS-MS. Type of data set: ADME, Microsome. The settings on record: read-out: Stability. The gist of the method:
as §1
For orientation: Liver microsomes are vesicles of endoplasmic reticulum, rich in cytochrome P450 enzymes.

Data set [6] relates to Mycobacterium tuberculosis. Nature of the data set: Antitubercular activity against Mycobacterium tuberculosis H37Rv in anaerobic condition after 7 days by low oxygen recovery assay. Format: functional. Particulars: 168 h.

With `O=[N+]([O-])c1cn2c(n1)OC[C@@H](OCc1ccc(-c3ccc(OC(F)(F)F)cc3F)cc1)C2`, the results for the minimal inhibitory concentration (MIC) in data set [1] and in data set [6] were 0.045 µM (≈ 0.0204 µg/mL) and 0.72 µM (≈ 0.326 µg/mL), respectively. The molecule also yielded a CFU in data set [2] of 39. Besides, the remaining at 1 h was determined as 89% in data set [3] and 88% in data set [5]. In data set [4], the “fold change (FC)” value stood at 46. For the same molecule, in the data set with Vero, the IC50 (in general, the concentration that inhibits the measured activity by half) is greater than 125 µM.
In the case of `O=[N+]([O-])c1cn2c(n1)OC[C@@H](OCc1ccc(-c3ccccc3OCCCO)cc1)C2`, the results for the minimal inhibitory concentration (MIC) in data set [1] and in data set [6] were 0.34 µM (≈ 0.145 µg/mL) and 2.7 µM (≈ 1.15 µg/mL), respectively. Moreover, in data set [2], the CFU amounted to 1100000. For the same molecule, the remaining at 1 h in data set [3] is 21%; in data set [5] it was 59%. Moreover, in data set [4], the “fold change (FC)” value is given as less than 0.01. The molecule further had an IC50 in the data set with Vero greater than 125 µM.
In the case of `O=[N+]([O-])c1cn2c(n1)OC[C@@H](OCc1ccc(-c3ccc(OC(F)F)cc3)cc1)C2`, the minimal inhibitory concentration (MIC) (in general, the smallest concentration in the dilution series that meets the test's criterion for growth inhibition) in data set [1] worked out at 0.05 µM (≈ 0.0209 µg/mL); in data set [6], 0.77 µM (≈ 0.321 µg/mL). In addition, the CFU in data set [2] is listed as 1100. Further, the remaining at 1 h in data set [3] came out at 77%; in data set [5], 94%. The “fold change (FC)” value in data set [4] came to 8.5. The molecule also returned an IC50 in the data set with Vero greater than 125 µM.
For the molecule `O=[N+]([O-])c1cn2c(n1)OC[C@@H](OCc1ccc(-c3ccc(CNc4ccccc4)cc3)cc1)C2`, the MIC is 0.06 µM (≈ 0.0274 µg/mL) in data set [1] and 0.63 µM (≈ 0.288 µg/mL) in data set [6]. This molecule also came in with a CFU in data set [2] of 500000. The remaining at 1 h in data set [3] turned out to be 52%; in data set [5] it was 12%. Further, the “fold change (FC)” value in data set [4] was 0.03. The molecule also showed an IC50 with Vero greater than 125 µM.
On to `COc1c(F)cc(F)cc1-c1ccc(CO[C@@H]2COc3nc([N+](=O)[O-])cn3C2)cc1`, for which the minimum inhibitory concentration (MIC) in data set [1] was determined as 0.04 µM (≈ 0.0167 µg/mL); in data set [6] it was 0.86 µM (≈ 0.359 µg/mL). The molecule also showed a CFU in data set [2] of 200000. Also, the results for the remaining at 1 h in data set [3] and in data set [5] were 2% and 72%, respectively. Moreover, in data set [4], the “fold change (FC)” value came out at 0.4. Moreover, the 50% inhibitory concentration (IC50) with Vero is greater than 125 µM.
For `COc1ccc(-c2ccc(CO[C@@H]3COc4nc([N+](=O)[O-])cn4C3)cc2)cc1F`, the minimum inhibitory concentration (MIC) was 0.04 µM (≈ 0.016 µg/mL) in data set [1] and 1.9 µM (≈ 0.759 µg/mL) in data set [6]. Further, the CFU in data set [2] stood at 850000. For the same molecule, the remaining at 1 h was 50% in data set [3] and 80% in data set [5]. Further, the “fold change (FC)” value in data set [4] came to 0.02. The IC50 in the data set with Vero is greater than 125 µM.
For the molecule `COc1cccc(F)c1-c1ccc(CO[C@@H]2COc3nc([N+](=O)[O-])cn3C2)cc1`, the results for the MIC in data set [1] and in data set [6] were 0.13 µM (≈ 0.0519 µg/mL) and 0.81 µM (≈ 0.323 µg/mL), respectively. Further, the CFU in data set [2] was 1100000. In addition, the remaining at 1 h in data set [3] was found to be 0%; in data set [5], 91%. Moreover, in data set [4], the “fold change (FC)” value stood at 0.07. Moreover, the concentration for half-maximal inhibition (IC50) in the data set on Vero was greater than 125 µM.
Turning to `O=[N+]([O-])c1cn2c(n1)OC[C@@H](OCc1ccc(-c3ccc(Cl)c(OC(F)(F)F)c3)cc1)C2`, the results for the minimum inhibitory concentration (MIC) in data set [1] and in data set [6] were 0.04 µM (≈ 0.0188 µg/mL) and 0.95 µM (≈ 0.446 µg/mL), respectively. This molecule registered a CFU in data set [2] of 360. Also, the remaining at 1 h was 92% in data set [3] and 95% in data set [5]. In data set [4], the “fold change (FC)” value was found to be 9.7. The half-inhibitory concentration (IC50) with Vero was greater than 125 µM.
On to `O=[N+]([O-])c1cn2c(n1)OC[C@@H](OCc1ccc(-c3ccc(OCCCN4CCOCC4)cc3)cc1)C2`, for which the minimum inhibitory concentration (MIC) in data set [1] was 0.097 µM (≈ 0.048 µg/mL); in data set [6], 1 µM (≈ 0.495 µg/mL). In data set [2], this molecule came in with a CFU of 310000. Further, the remaining at 1 h in data set [3] was 14%; in data set [5] it was 11%. Also, the “fold change (FC)” value in data set [4] stood at 0.05. The molecule further had an IC50 in the data set on Vero greater than 125 µM.
Take `O=[N+]([O-])c1cn2c(n1)OC[C@@H](OCc1ccc(-c3cccc(OCc4ccccc4)c3)cc1)C2`: the MIC in data set [1] amounted to 0.12 µM (≈ 0.0549 µg/mL); in data set [6] it was 0.88 µM (≈ 0.403 µg/mL). In data set [2], the CFU was found to be 120000. Besides, the figures for the remaining at 1 h in data set [3] and in data set [5] were 50% and 64%, respectively. Besides, the “fold change (FC)” value in data set [4] turned out to be 0.66. This molecule registered an IC50 in the data set on Vero greater than 125 µM.
